According to ChEMBL document CHEMBL1134346, “Labeling and evaluation of N-[11C]methylated quinoline-2-carboxamides as potential radioligands for visualization of peripheral benzodiazepine receptors” (J Med Chem, 2001):

Assays:
[1] = organism: Rattus norvegicus; experiment: Tissue (spleen) distribution in Albino male CD rats after 60 minutes expressed as percent of injected dose per gram of organ.; format: ADME, organism-based; settings: in vivo, 1 h
[2] = organism: Rattus norvegicus; experiment: Tissue (testicle) distribution in Albino male CD rats after 30 minutes expressed as percent of injected dose per gram of organ.; format: ADME, organism-based; settings: in vivo, 0.5 h
Procedure, shortened: (§1)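 Male albino CD rats (225-250 g) received the 11C-labelled radioligand in saline by tail-vein injection. Three rats per time point were decapitated under light ether anaesthesia at 5, 15, 30, 60 or 90 min. Blood was collected heparinized and plasma separated by centrifugation. The pituitary was dissected from the brain. Lung, liver (three-lobe pieces) and right deltoid muscle were sampled, washed in cold saline, gamma-counted and weighed. Results are %I.D./g.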

[3] = organism: Rattus norvegicus; experiment: Tissue (testicle) distribution in Albino male CD rats after 60 minutes expressed as percent of injected dose per gram of organ.; format: ADME, organism-based; settings: in vivo, 1 h; procedure, shortened: as §1
[4] = organism: Rattus norvegicus; experiment: Tissue (testicle) distribution in Albino male CD rats after 90 minutes expressed as percent of injected dose per gram of organ.; format: ADME, organism-based; settings: in vivo, 1.5 h
[5] = organism: Rattus norvegicus; experiment: Tissue (kidney) distribution in Albino male CD rats after 30 minutes expressed as percent of injected dose per gram of organ.; format: ADME, organism-based; settings: in vivo, 0.5 h
Procedure, shortened: (§2)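 Radioligand given in saline into tail vein of male albino CD rats (225-250 g); 100-200 µCi per animal, 1-2 Ci/µmol at injection depending on radioligand. Three rats per time point were decapitated under light ether anaesthesia. Blood, plasma, brain regions and washed organs were weighed and gamma-counted. Uptake is %I.D./g tissue, mean ± SD.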

[6] = organism: Rattus norvegicus; experiment: Tissue (kidney) distribution in Albino male CD rats after 5 minutes expressed as percent of injected dose per gram of organ.; format: ADME, organism-based; settings: in vivo; procedure, shortened: as §2
[7] = organism: Rattus norvegicus; experiment: Tissue (liver) distribution in Albino male CD rats after 5 minutes expressed as percent of injected dose per gram of organ.; format: ADME, organism-based; settings: in vivo; procedure, shortened: as §1
[8] = organism: Rattus norvegicus; experiment: Tissue (liver) distribution in Albino male CD rats after 60 minutes expressed as percent of injected dose per gram of organ.; format: ADME, organism-based; settings: in vivo, 1 h; procedure, shortened: as §1
[9] = target: Translocator protein (Rattus norvegicus) (UniProt P16257); experiment: Tissue (lung) concentration of radioactivity at 30 min post-injection into Albino male CD rats after pretreatment with cold PK 11195.; format: functional
Procedure, shortened: (§3)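 Blocking study in male albino CD rats, five per group. Immediately before the 11C radioligand (in saline, i.v. tail vein), rats received 30 µL tail-vein PK 11195 (5 mg/kg; 1.4-1.6 mg) in DMSO:EtOH 1:1, or vehicle. Rats were decapitated at 30 min. Tissues were dissected, washed, gamma-counted and weighed as in the biodistribution study. Results are %I.D./g.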

[10] = organism: Rattus norvegicus; experiment: Tissue (lung) distribution in Albino male CD rats after 30 minutes expressed as percent of injected dose per gram of organ.; format: ADME, organism-based; settings: in vivo, 0.5 h; procedure, shortened: as §1
[11] = target: Translocator protein (Rattus norvegicus) (UniProt P16257); experiment: Tissue (muscle) concentration of radioactivity at 30 min post-injection into Albino male CD rats after pretreatment with cold PK 11195.; format: functional; procedure, shortened: as §3
[12] = organism: Rattus norvegicus; experiment: Tissue (blood) distribution in Albino male CD rats after 15 minutes expressed as percent of injected dose per gram of organ.; format: ADME, organism-based; settings: in vivo, 0.25 h; procedure, shortened: as §2
[13] = organism: Rattus norvegicus; experiment: Tissue (adrenal gland) distribution in Albino male CD rats after 30 minutes expressed as percent of injected dose per gram of organ.; format: ADME, organism-based; settings: in vivo, 0.5 h; procedure, shortened: as §2
[14] = organism: Rattus norvegicus; experiment: Tissue (adrenal gland) distribution in Albino male CD rats after 5 minutes expressed as percent of injected dose per gram of organ.; format: ADME, organism-based; settings: in vivo; procedure, shortened: as §2
[15] = organism: Rattus norvegicus; experiment: Tissue (spleen) distribution in Albino male CD rats after 30 minutes expressed as percent of injected dose per gram of organ.; format: ADME, organism-based; settings: in vivo, 0.5 h; procedure, shortened: as §1
[16] = organism: Rattus norvegicus; experiment: Tissue (muscle) distribution in Albino male CD rats after 30 minutes expressed as percent of injected dose per gram of organ.; format: ADME, organism-based; settings: in vivo, 0.5 h; procedure, shortened: as §1
[17] = organism: Rattus norvegicus; experiment: Tissue (muscle) distribution in Albino male CD rats after 5 minutes expressed as percent of injected dose per gram of organ.; format: ADME, organism-based; settings: in vivo; procedure, shortened: as §1
[18] = organism: Rattus norvegicus; experiment: Tissue (cortex) distribution in Albino male CD rats after 15 minutes expressed as percent of injected dose per gram of organ.; format: ADME, organism-based; settings: in vivo, 0.25 h; procedure, shortened: as §2
[19] = organism: Rattus norvegicus; experiment: Tissue (cortex) distribution in Albino male CD rats after 90 minutes expressed as percent of injected dose per gram of organ.; format: ADME, organism-based; settings: in vivo, 1.5 h; procedure, shortened: as §2
[20] = organism: Rattus norvegicus; experiment: Tissue (heart) concentration of radioactivity at 30 min post-injection into Albino male CD rats with vehicle.; format: ADME, organism-based; settings: in vivo, 0.5 h
Procedure, shortened: (§4)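 Separate groups of five rats received tail-vein PK 11195 (1.4-1.6 mg; 5 mg/kg) in 30 µL DMSO:EtOH 1:1, or vehicle alone, immediately before iv radioligand (90-170 µCi in saline, 0.9-1 Ci/µmol). Rats were decapitated at 30 min and tissues gamma-counted; values are %I.D./g.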

[21] = target: Translocator protein (Rattus norvegicus) (UniProt P16257); experiment: Tissue (adrenal gland) concentration of radioactivity at 30 min post-injection into Albino male CD rats after pretreatment with cold PK 11195.; format: functional, tissue-based; procedure, shortened: as §4
[22] = organism: Rattus norvegicus; experiment: Tissue (muscle) distribution in Albino male CD rats after 60 minutes expressed as percent of injected dose per gram of organ.; format: ADME, organism-based; settings: in vivo, 1 h; procedure, shortened: as §1
[23] = target: Translocator protein (Rattus norvegicus) (UniProt P16257); experiment: Tissue (pituitary) concentration of radioactivity at 30 min post-injection into Albino male CD rats after pretreatment with cold PK 11195.; format: functional, tissue-based; settings: Pituitary gland; procedure, shortened: as §3
[24] = organism: Rattus norvegicus; experiment: Tissue (pituitary) concentration of radioactivity at 30 min post-injection into Albino male CD rats with vehicle.; format: ADME, organism-based, Pituitary gland; settings: in vivo, 0.5 h; procedure, shortened: as §3
[25] = organism: Rattus norvegicus; experiment: Tissue (pituitary) distribution in Albino male CD rats after 30 minutes expressed as percent of injected dose per gram of organ.; format: ADME, organism-based, Pituitary gland; settings: in vivo, 0.5 h; procedure, shortened: as §1
[26] = organism: Rattus norvegicus; experiment: Tissue (pituitary) distribution in Albino male CD rats after 5 minutes expressed as percent of injected dose per gram of organ.; format: ADME, organism-based, Pituitary gland; settings: in vivo; procedure, shortened: as §1
[27] = organism: Rattus norvegicus; experiment: Tissue (plasma) distribution in Albino male CD rats after 30 minutes expressed as percent of injected dose per gram of organ.; format: ADME, organism-based; settings: in vivo, 0.5 h; procedure, shortened: as §1
[28] = organism: Rattus norvegicus; experiment: Tissue (plasma) distribution in Albino male CD rats after 5 minutes expressed as percent of injected dose per gram of organ.; format: ADME, organism-based; settings: in vivo; procedure, shortened: as §1
[29] = target: Translocator protein (Rattus norvegicus) (UniProt P16257); experiment: Tissue (spleen) concentration of radioactivity at 30 min post-injection into Albino male CD rats after pretreatment with cold PK 11195.; format: functional, tissue-based; procedure, shortened: as §3
[30] = organism: Rattus norvegicus; experiment: Tissue (heart) distribution in Albino male CD rats after 30 minutes expressed as percent of injected dose per gram of organ.; format: ADME, organism-based; settings: in vivo, 0.5 h; procedure, shortened: as §2
[31] = organism: Rattus norvegicus; experiment: Tissue (heart) distribution in Albino male CD rats after 60 minutes expressed as percent of injected dose per gram of organ.; format: ADME, organism-based; settings: in vivo, 1 h; procedure, shortened: as §2
[32] = organism: Rattus norvegicus; experiment: Tissue (intestine) distribution in Albino male CD rats after 5 minutes expressed as percent of injected dose per gram of organ.; format: ADME, organism-based; settings: in vivo; procedure, shortened: as §2
[33] = organism: Rattus norvegicus; experiment: Tissue (intestine) distribution in Albino male CD rats after 60 minutes expressed as percent of injected dose per gram of organ.; format: ADME, organism-based; settings: in vivo, 1 h; procedure, shortened: as §2
[34] = target: Translocator protein (Rattus norvegicus) (UniProt P16257); experiment: Tissue (kidney) concentration of radioactivity at 30 min post-injection into Albino male CD rats after pretreatment with cold PK 11195.; format: functional, tissue-based; procedure, shortened: as §4
[35] = organism: Rattus norvegicus; experiment: Tissue (blood) distribution in Albino male CD rats after 90 minutes expressed as percent of injected dose per gram of organ.; format: ADME, organism-based; settings: in vivo, 1.5 h; procedure, shortened: as §2
[36] = organism: Rattus norvegicus; experiment: Tissue (cerebellum) distribution in Albino male CD rats after 5 minutes expressed as percent of injected dose per gram of organ.; format: ADME, organism-based; settings: in vivo; procedure, shortened: as §2
[37] = target: Translocator protein (Rattus norvegicus) (UniProt P16257); experiment: Tissue (liver) concentration of radioactivity at 30 min post-injection into Albino male CD rats after pretreatment with cold PK 11195.; format: functional, tissue-based; procedure, shortened: as §4
[38] = organism: Rattus norvegicus; experiment: Tissue (lung) distribution in Albino male CD rats after 15 minutes expressed as percent of injected dose per gram of organ.; format: ADME, organism-based; settings: in vivo, 0.25 h; procedure, shortened: as §1
[39] = organism: Rattus norvegicus; experiment: Tissue (intestine) distribution in Albino male CD rats after 15 minutes expressed as percent of injected dose per gram of organ.; format: ADME, organism-based; settings: in vivo, 0.25 h; procedure, shortened: as §2

Translocator protein (Rattus norvegicus), sequence (P16257 whole entry, looked up): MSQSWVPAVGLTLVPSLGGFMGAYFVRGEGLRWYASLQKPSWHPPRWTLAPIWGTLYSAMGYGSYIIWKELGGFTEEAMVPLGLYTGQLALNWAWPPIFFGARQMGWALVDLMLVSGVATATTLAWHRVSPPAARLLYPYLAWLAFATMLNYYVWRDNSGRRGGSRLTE

I.D./g [1]: 1.25%
I.D./g [2]: 0.08%
I.D./g [3]: 0.09%
I.D./g [4]: 0.08%
I.D./g [5]: 0.77%
I.D./g [6]: 0.59%
I.D./g [7]: 0.64%
I.D./g [8]: 0.32%
I.D./g [9]: < 0.14%
I.D./g [10]: 2.34%
I.D./g [11]: > 0.07%
I.D./g [12]: 0.08%
I.D./g [13]: 2.54%
I.D./g [14]: 1.32%
I.D./g [15]: 1.25%
I.D./g [16]: 0.16%
I.D./g [17]: 0.11%
I.D./g [18]: 0.07%
I.D./g [19]: 0.03%
I.D./g [20]: 0.77%
I.D./g [21]: > 0.94%
I.D./g [22]: 0.12%
I.D./g [23]: < 0.07%
I.D./g [24]: 0.25%
I.D./g [25]: 0.24%
I.D./g [26]: 0.22%
I.D./g [27]: 0.03%
I.D./g [28]: 0.12%
I.D./g [29]: < 0.11%
I.D./g [30]: 1.21%
I.D./g [31]: 1.26%
I.D./g [32]: 0.25%
I.D./g [33]: 0.4%
I.D./g [34]: < 0.16%
I.D./g [35]: 0.03%
I.D./g [36]: 0.13%
I.D./g [37]: < 0.56%
I.D./g [38]: 2.01%
I.D./g [39]: 0.32%
SMILES: CCC(C)N(C)C(=O)c1nc2ccccc2c(-c2ccccc2)c1C (centres undefined)
